Laboratory results reported in ChEMBL document CHEMBL1132190, “Synthesis of 1-substituted 3-(chloromethyl)-6-aminoindoline (6-amino-seco-CI) DNA minor groove alkylating agents and structure-activity relationships for their cytotoxicity” (J Med Chem, 1999).
In brackets after ≈: the same amount, converted by molar mass.

Key:
[1] = tested on: UV4; assay: Cytotoxicity in chinese hamster ovary tumor cell line -UV4 (repair deffective ERCC-1 mutant), by growth inhibition assay.; format: functional, cell-based; conditions: Cricetulus griseus
Outline: (§1)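 Log-phase monolayers in α-MEM with 5% FBS, no antibiotics; seeded at 200 (AA8), 300 (UV4) or 50 (EMT6) cells/well. After 24 h, exposed to drug (DMSO stock, final DMSO <1%, medium pH 7.4) for 4 h at 37 °C, 5% CO₂, aerobic. Washed, then regrown 4 days. Methylene blue staining read cell density. IC50 = 50% growth inhibition versus same-plate controls.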

[2] = tested on: EMT6; assay: Cytotoxicity in murine mammary carcinoma tumor cell line-EMT6, by growth inhibition assay.; format: functional, cell-based; conditions: Mus musculus; outline: as §1
[3] = tested on: CHO-AA8; assay: Cytotoxicity in chinese hamster ovary tumor cell line-AA8, by growth inhibition assay.; format: functional, cell-based; conditions: Cricetulus griseus; outline: as §1
[4] = Solubility in 0.1 M phosphate buffer (pH 7.0) at room temperature.; format: physicochemical; conditions: read-out: S
Outline: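 Solid suspended in 0.1 M phosphate buffer pH 7.0, sonicated 5 min at room temperature, centrifuged 5 min. Supernatant assayed by HPLC against a standard curve of known concentrations in acetonitrile. Three determinations, averaged.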

[5] = tested on: SK-OV-3; assay: Cytotoxicity in human ovarian tumor cell line-SKOV3, by growth inhibition assay.; format: functional, cell-based
Outline: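 SKOV3 log-phase monolayers in α-MEM with 5% FBS, no antibiotics; 600 cells/well. After 24 h, 4 h aerobic drug exposure at 37 °C, 5% CO₂ (DMSO stock, final DMSO <1%, medium pH 7.4). Washed, then regrown 5 days. Methylene blue staining gave cell density. IC50 = 50% growth inhibition versus controls on the same plate.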

Structure (SMILES)	IC50 [1] [µM]	IC50 [2] [µM]	IC50 [3] [µM]	solubility [4] [µM]	IC50 [5] [µM]
COc1cc2cc(C(=O)N3CC(CCl)c4ccc(N)cc43)[nH]c2c(OC)c1OC (stereo not given)	0.055	0.27	0.35	32 (≈ 13.3 µg/mL)	0.63
COc1cc(OCCN(C)C)c2[nH]c(C(=O)N3CC(CCl)c4ccc(N)cc43)cc2c1 (stereo not given)	0.029	0.09	0.14	47 (≈ 20.8 µg/mL)	0.16
Nc1ccc2c(c1)N(C(=O)c1cc3cc(NC(=O)c4cc5ccccc5o4)ccc3[nH]1)CC2CCl (stereo not given)	0.087	0.19	0.16		0.6
CCCC(=O)Nc1cc(/C=C/C(=O)N2CC(CCl)c3ccc(N)cc32)n(C)c1 (stereo not given)	0.31	0.91	2.1		1.9
COc1ccc2oc(C(=O)N3CC(CCl)c4ccc(N)cc43)cc2c1 (stereo not given)	0.12	0.64	0.88		1.1
CN(C)CCOc1ccc2[nH]c(C(=O)N3CC(CCl)c4ccc(N)cc43)cc2c1 (stereo not given)	0.044	0.12	0.16	700 (≈ 289 µg/mL)	0.26
COc1cc2cc(C(=O)N3CC(CCl)c4ccc(N)cc43)[nH]c2cc1OCCN(C)C (stereo not given)	0.039	0.11	0.22	> 1200	0.15
COc1ccc2[nH]c(S(=O)(=O)N3CC(CCl)c4ccc(N)cc43)cc2c1 (stereo not given)	4.3	4.9	8.2		2.7
COc1ccc2oc(S(=O)(=O)N3CC(CCl)c4ccc(N)cc43)cc2c1 (stereo not given)	2.8	2.6	6.6		4.4
COc1ccc2[nH]c(C(=O)N3CC(CCl)c4ccc(N)cc43)cc2c1 (stereo not given)	0.047	0.23	0.31	23 (≈ 8.18 µg/mL)	0.67
